From ChEMBL document CHEMBL3351933, “Indimicins A-E, Bisindole Alkaloids from the Deep-Sea-Derived Streptomyces sp. SCSIO 03032” (J Nat Prod, 2014)
The source made the active and inactive calls. The calls are words filed in the database; no cut-off is given here.

Key:
Escherichia coli = assay: Antimicrobial activity against Escherichia coli ATCC 25922 by the broth microdilution method; assay type: functional
Staphylococcus aureus = assay: Antimicrobial activity against Staphylococcus aureus ATCC 29213 by the broth microdilution method; assay type: functional
Bacillus thuringiensis = assay: Antimicrobial activity against Bacillus thuringiensis SCSIO BT01 by the broth microdilution method; assay type: functional
Bacillus subtilis = assay: Antimicrobial activity against Bacillus subtilis SCSIO BS01 by the broth microdilution method; assay type: functional
Candida albicans = assay: Antimicrobial activity against Candida albicans ATCC10231 by the broth microdilution method; assay type: functional
MCF7 = assay: Cytotoxicity against human MCF7 cells by SRB assay; assay type: functional, cell-based
Procedure, shortened: (§1)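 Sulforhodamine B (SRB) cytotoxicity assay, following an earlier published protocol, run in vitro against a four-line human tumor panel: HepG2 (hepatocellular liver carcinoma), MCF7 (breast adenocarcinoma), NCI-H460 (non-small-cell lung cancer) and SF268 (glioma). IC50 values reported in μM.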

NCI-H460 = assay: Cytotoxicity against human NCI-H460 cells by SRB assay; assay type: functional, cell-based; procedure, shortened: as §1
HepG2 = assay: Cytotoxicity against human HepG2 cells by SRB assay; assay type: functional, cell-based; procedure, shortened: as §1

| MIC (Escherichia coli) | MIC (Staphylococcus aureus) | MIC (Bacillus thuringiensis) | MIC (Bacillus subtilis) | MIC (Candida albicans) | Structure (SMILES) | IC50 (MCF7) | inhibition (NCI-H460) | inhibition (HepG2) |
| --- | --- | --- | --- | --- | --- | --- | --- | --- |
| > 128 µg/mL | > 128 µg/mL | > 128 µg/mL | > 128 µg/mL | > 128 µg/mL | COC(=O)c1c(-c2c[nH]c3ccc(Cl)cc23)c(-c2c[nH]c3ccc(Cl)cc23)c(C(=O)OC)n1C | > 10 µM | inactive | inactive |
| > 128 µg/mL | > 128 µg/mL | > 128 µg/mL | > 128 µg/mL | > 128 µg/mL | CN1c2ccc(Cl)cc2[C@@]2(C)c3cn(C)cc3-c3c([nH]c4ccc(Cl)cc34)[C@@H]12 | > 10 µM | inactive | inactive |
| > 128 µg/mL | > 128 µg/mL | > 128 µg/mL | > 128 µg/mL | > 128 µg/mL | Cc1[nH]cc2c1-c1c([nH]c3ccc(Cl)cc13)[C@H]1N(C)c3ccc(Cl)cc3[C@@]21C | > 10 µM | inactive | inactive |
| > 128 µg/mL | > 128 µg/mL | > 128 µg/mL | > 128 µg/mL | > 128 µg/mL | CN1C[C@](C)(c2cn(C)cc2-c2c[nH]c3ccc(Cl)cc23)c2cc(Cl)ccc21 | > 10 µM | inactive | inactive |
| > 128 µg/mL | > 128 µg/mL | > 128 µg/mL | > 128 µg/mL | > 128 µg/mL | CN1c2ccc(Cl)cc2[C@@]2(C)c3c[nH]cc3-c3c([nH]c4ccc(Cl)cc34)[C@@H]12 | > 10 µM | inactive | inactive |
| > 128 µg/mL | > 128 µg/mL | > 128 µg/mL | > 128 µg/mL | > 128 µg/mL | COC(=O)c1c(-c2c[nH]c3ccc(Cl)cc23)c(-c2c[nH]c3ccc(Cl)cc23)cn1C | > 10 µM | inactive | inactive |
| > 128 µg/mL | > 128 µg/mL | > 128 µg/mL | > 128 µg/mL | > 128 µg/mL | Cc1c2c(cn1C)[C@]1(C)c3cc(Cl)ccc3N(C)[C@@H]1c1[nH]c3ccc(Cl)cc3c1-2 | 10 µM | inactive | inactive |
